A selection: hits, their analogues and other compounds. The true share with any hit is near 3.5%.
MrgX1 allo act: positive allosteric modulators of MrgX1, primary screen, HEK293 cells, Fluo-4 calcium flux. B-score at 10 µM. FDSS; hits give high values. Mas-related G-protein coupled receptor member X1 (Homo sapiens), Q96LB2. 0.63% of 310,000 active. AID 588675, 2011;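 active means plate-corrected calcium response at least 3 library SD above typical, normal starting fluorescence, not activating the receptor alone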;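 further: compound read alongside a low EC10 to EC30 dose of BAM8-22 agonist; peak minus trough fluorescence over baseline measured at the second addition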
Target sequence (Q96LB2 whole entry, looked up): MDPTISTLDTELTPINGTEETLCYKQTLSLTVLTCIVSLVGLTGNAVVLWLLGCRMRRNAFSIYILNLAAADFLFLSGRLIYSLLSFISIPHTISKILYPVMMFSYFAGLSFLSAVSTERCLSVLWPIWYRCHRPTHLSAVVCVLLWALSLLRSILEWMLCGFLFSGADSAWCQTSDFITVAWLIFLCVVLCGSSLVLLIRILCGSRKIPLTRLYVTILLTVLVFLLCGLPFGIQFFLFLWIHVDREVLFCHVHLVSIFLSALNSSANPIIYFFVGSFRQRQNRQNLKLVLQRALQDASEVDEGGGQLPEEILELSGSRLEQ
MrgX1 agonist: agonists of human MrgX1 receptor, primary screen, HEK293 cells, Fluo-4 calcium flux. 0.44% of 310,000 active. Fluo-4 calcium fluorescence, agonist mode; hits give high values. B-score at 10 µM;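 active means calcium response B-score plate-corrected fluorescence ratio at least 3 library SD, with starting fluorescence B-score inside 5 SD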
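Material: MrgX1-expressing HEK293 cells; input: 15,000 cells per well; doses: test compound given as first of three sequential additions; schedule: overnight plating before 1 h dye loading; technique: Fluo-4 NW calcium-flux fluorescence, kinetic read; evaluation: baseline-normalised fluorescence change ratio, B-scored; control set: plate-wise positive and negative controls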
RGS4 inh: RGS4 inhibitors, primary screen, cell-based, HEK293 M3R inducible RGS4, calcium flux; Regulator of G-protein signaling 4 (Homo sapiens), P49798; Fluo-4 calcium flux; hits give high values; triggered by carbachol at its EC20; B-score at 10 µM; 0.45% of 310,000 active;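 active means B-score, a plate-corrected calcium signal, over three deviations above library mean, with baseline fluorescence within five deviations of library mean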;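 further: RGS4 expression induced by doxycycline in cells with stable M3 receptor; B-score is computed from the integrated fluorescence ratio over baseline after carbachol; higher B-score means a larger calcium signal and so more RGS4 inhibition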
RGS4 pot: RGS4 potentiators or activators, primary screen, cell-based, HEK293 M3R inducible RGS4, calcium flux | B-score at 10 µM | carbachol calcium flux Fluo4; hits give low values | 0.92% of 310,000 active;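 active means B-score of the integrated calcium signal more than 4 SD below the library mean, with starting fluorescence not abnormally high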;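 further: negative B-score means reduced calcium response which marks RGS4 activation or potentiation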
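Detection: kinetic calcium fluorescence imaging with Fluo4-AM dye, 2 µM / Material: HEK293 cells with stable M3R and inducible RGS4 / Schedule: recording 10 s baseline at 1 Hz, 100 s post-agonist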
MrgX1 antagonist: antagonists of human MrgX1 receptor, primary screen, HEK293 cells, Fluo-4 calcium flux; Mas-related G-protein coupled receptor member X1 (Homo sapiens), Q96LB2; BAM8-22 antagonism; hits give low values; B-score at 10 µM; 1.3% of 310,000 active; AID 588676, 2011;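 active means calcium-response B-score plate-corrected more than 3 library SD below zero, starting fluorescence within 5 deviations, no agonist response on first addition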;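 further: peak minus trough fluorescence over baseline after final BAM8-22 challenge near maximal dose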
Each line names hits and unclear results; the compound was inactive in the other large screens; ! = not active in a repeat.

CCCS(=O)(=O)c1c(S(=O)(=O)CCC)c2cnccn2c1C(=O)c1ccc(OC)cc1	MrgX1 allo act 13
Cc1cccc(N(CC(=O)N2CCCCCC2)S(C)(=O)=O)c1	none
O=C(Nc1ccc(Br)c2ccccc12)c1ccc2ccccc2c1O	RGS4 pot -7.5
COC(=O)c1cccc(N(CC(=O)NC2CCCC2)C(=O)CNC(=O)c2cccs2)c1	none
Cc1ccc(C(=O)COC(=O)c2cc(=O)[nH]c3ccccc23)cc1C	none
O=c1c2ccccc2nc(/C=C/c2ccc([N+](=O)[O-])cc2)n1CCCO	none
CCCCN(CCCC)CCNC(=O)c1cn(C)c2ccc(S(=O)(=O)N3CCCC3)cc2c1=O	none
N=C1S/C(=C\c2ccc(-c3cccc(Cl)c3)o2)C(=O)N1c1nccs1	none
Cc1ccc2occ(/C=N/NC(=O)c3ccc(O)cc3)c(=O)c2c1	none
COc1ccc(NC(=O)CN(C)C(=O)c2cc(-c3ccc(Cl)cc3)nc3ccccc23)cc1	RGS4 pot -8
CCC1=NN(C(=O)c2ccc(Cl)cc2)C(O)(c2ccccc2)C1 (stereo not given)	MrgX1 agonist 40.2
Cc1ccc(C2=NCCn3c2c2ccc(C(F)(F)F)cc2[n+]3[O-])cc1	none
Cc1ncsc1C(=O)Nc1cccc(C(F)(F)F)c1	none
CCOC(=O)c1c(N2C(=O)Nc3ccccc3N2O)sc2c1CCCC2	MrgX1 agonist 37
C/C(CCc1oc2ccc(Br)cc2c1-c1ccc(C)o1)=N/O	MrgX1 antagonist -6.34
CCCCNC(=O)COC(=O)CCC(=O)c1ccc(F)cc1	MrgX1 antagonist -6.06
COc1ccccc1CCC(=O)Nc1ccc(S(=O)(=O)Nc2nccs2)cc1	none
O=C(Nc1ccccc1O)c1ccc(NS(=O)(=O)c2cccc3cccnc23)cc1	none
Cc1ccc(NC(=O)/C(Cl)=C/c2ccccc2)cc1C	MrgX1 allo act 8.96
COc1ccc2cc(/C=C3\SC(=S)NC3=O)c(N3CCOCC3)nc2c1	MrgX1 antagonist -6.92
C=CCN1C(=O)N/C(=C/c2ccc(N3CCOCC3)o2)C1=O	MrgX1 antagonist -5.1
CC(C)c1ccccc1NC(=O)CNCCOc1ccccc1F	RGS4 pot -7.15
Cc1ccc(C2C(C#N)=C(N)Oc3c2sc2ccccc32)o1 (stereo not given)	MrgX1 allo act 9.2
CC(C)CCn1c(O)c(N=Nc2ccccn2)c2ccccc21	none
CS(=O)(=O)Nc1ccc(C2=NN(S(C)(=O)=O)C(c3ccc4nccnc4c3)C2)cc1 (stereo not given)	none
O=[N+]([O-])c1cncc([N+](=O)[O-])c1Nc1cccc(O)c1	MrgX1 agonist 38
Cc1cc(-c2nnc(SCC(=O)Nc3cccc(Cl)c3)n2N)n[nH]1	none
Cc1nc(Nc2ccc(Cl)cc2Cl)sc1C(=O)Nc1ccccc1	none
Cc1ccccc1OCCNc1cc(N2CCNCC2)ccc1[N+](=O)[O-]	MrgX1 agonist 27, RGS4 inh 5.1
O=C(O)CCSc1ccccn1	none
COc1ccccc1NS(=O)(=O)c1cc([N+](=O)[O-])ccc1N/N=C/c1sc(N2CCOCC2)nc1-c1ccccc1	MrgX1 antagonist -8.03
CCn1nc(C)c(/C=N/NC(=O)c2ccoc2C)c1C	MrgX1 antagonist -5.6
Cc1ccc(C(=O)C2=C(O)C(=O)N(Cc3ccco3)C2c2cccc(Br)c2)o1 (stereo not given)	none
Cc1ccc(C(c2sc3nc(C)nn3c2O)N2CCN(c3ccccc3F)CC2)cc1 (stereo not given)	MrgX1 antagonist -5.18
O=C(NCCc1c[nH]c2ccccc12)C(=O)NCC1OCCCN1S(=O)(=O)c1cc(F)ccc1F (stereo not given)	none
COc1cccc(/C=C/C(=O)c2cccc([N+](=O)[O-])c2)c1OC	none
Cc1ccc(C(=O)CN(CCCC(N)=O)S(=O)(=O)c2ccc([N+](=O)[O-])cc2)cc1	none (no result: RGS4 inh, RGS4 pot)
O=[N+]([O-])c1ccc(NC(=S)NCCc2ccccc2)cc1	MrgX1 antagonist -4.9
CC(C)(C)C(=O)/C=c1\[nH]c(=O)/c(=C\c2ccc(F)cc2)s1	none
COc1ccc(CN2CCN(C3CCC3)CC2CCO)c(C)c1C (stereo not given)	none
O=C(CSc1ncn[nH]1)Nc1ccc2c(c1)CCC2	none
